The values that follow come from ChEMBL document CHEMBL4118259, “Synthesis of sulfadiazinyl acyl/aryl thiourea derivatives as calf intestinal alkaline phosphatase inhibitors, pharmacokinetic properties, lead optimization, Lineweaver-Burk plot evaluation and binding analysis” (Bioorg Med Chem, 2018).

Holding throughout (settings): Bos taurus
Compound in data set [1]: O=C(NC(=S)Nc1ccc(S(=O)(=O)Nc2ncccn2)cc1)c1ccc(Cl)cc1
The data set can be described thus: Mixed-type inhibition of calf intestinal alkaline phosphatase assessed as substrate Km at 0.015 uM using varying levels of p-NPP as substrate by Lineweaver-Burk plot analysis (reference value: 0.833 mM). The essentials:
(§1)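 Same CIALP buffer and enzyme system with inhibitor at 0.0, 0.015 and 0.3 µM and p-NPP at 10, 5, 2.5, 1.25 and 0.625 mM. Initial velocities were read every minute over the first 10 min after enzyme addition. Inhibition type came from Lineweaver-Burk plots of 1/V vs 1/[S]. Ki came from secondary plots of slope vs inhibitor concentration, Ki′ from intercept vs concentration.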

Compound in data set [2]: O=C(NC(=S)Nc1ccc(S(=O)(=O)Nc2ncccn2)cc1)c1ccc(Cl)cc1
Put plainly: Mixed-type inhibition of calf intestinal alkaline phosphatase assessed as substrate Vmax at 0.015 uM using varying levels of p-NPP as substrate measured every minute for 10 mins by Lineweaver-Burk plot analysis (reference value: 1.2 10^-5deltaA/s). The method in brief: as §1

Compound in data set [3]: O=C(NC(=S)Nc1ccc(S(=O)(=O)Nc2ncccn2)cc1)c1ccc(Cl)cc1
Put plainly: Mixed-type inhibition of calf intestinal alkaline phosphatase assessed as substrate Km at 0.3 uM using varying levels of p-NPP as substrate by Lineweaver-Burk plot analysis (reference value: 0.833 mM). The method in brief: as §1

Compound in data set [4]: O=C(NC(=S)Nc1ccc(S(=O)(=O)Nc2ncccn2)cc1)c1ccc(Cl)cc1
Put plainly: Mixed-type inhibition of calf intestinal alkaline phosphatase assessed as substrate Vmax at 0.3 uM using varying levels of p-NPP as substrate measured every minute for 10 mins by Lineweaver-Burk plot analysis (reference value: 1.2 10^-5deltaA/s). The method in brief:
as §1

B1: Intestinal-type alkaline phosphatase (Bos taurus), P19111 (protein)
chain: MQGACVLLLLGLHLQLSLGLVPVEEEDPAFWNRQAAQALDVAKKLQPIQTAAKNVILFLGDGMGVPTVTATRILKGQMNGKLGPETPLAMDQFPYVALSKTYNVDRQVPDSAGTATAYLCGVKGNYRTIGVSAAARYNQCKTTRGNEVTSVMNRAKKAGKSVGVVTTTRVQHASPAGAYAHTVNRNWYSDADLPADAQMNGCQDIAAQLVNNMDIDVILGGGRKYMFPVGTPDPEYPDDASVNGVRKRKQNLVQAWQAKHQGAQYVWNRTALLQAADDSSVTHLMGLFEPADMKYNVQQDHTKDPTLQEMTEVALRVVSRNPRGFYLFVEGGRIDHGHHDDKAYMALTEAGMFDNAIAKANELTSELDTLILVTADHSHVFSFGGYTLRGTSIFGLAPSKALDSKSYTSILYGNGPGYALGGGSRPDVNDSTSEDPSYQQQAAVPQASETHGGEDVAVFARGPQAHLVHGVEEETFVAHIMAFAGCVEPYTDCNLPAPTTATSIPDAAHLAASPPPLALLAGAMLLLLAPTLY
With B1, the results for the Km in data set [1] and in data set [3] were 1330 µM and 2000 µM, respectively. The Vmax (10'-6deltaA/s) in data set [2] amounted to 8. Further, the Vmax (10'-5deltaA/s) in data set [4] came to 4.9.

By Km is commonly meant the concentration of substrate that gives half-maximal velocity.
